Measurements collected from several papers.
Each line is one published result; the experiments were not run side by side.
Target: Bone morphogenetic protein receptor type-1A (BMPR1A, Homo sapiens, UniProt P36894)

| Compound | test | conditions | remaining binding |
| --- | --- | --- | --- |
| CN(C)c1ncnc(-c2ccc3nc(Nc4cc(CN5CCN(C(=O)CC(F)(F)F)CC5)ccn4)[nH]c3c2)c1Cl | cell-free assay, competition with immobilised ligand | 1 µM | 95% |
| CN(C)c1nccc(-c2cnn3ncccc23)n1 | binding | 1 µM | 81% |
| CN(c1ccnc(CNc2nc(Nc3ccc4c(c3)CC(=O)N4)ncc2C(F)(F)F)n1)S(C)(=O)=O | binding, competition with immobilised ligand | 1 µM | 89% |
| c1cnn2ncc(-c3ccnc(N4CCC45COC5)n3)c2c1 | binding | 1 µM | 88% |
| FC(F)(F)Oc1cccc(-c2cnc3ccc(-c4ccncc4)nn23)c1 | cell-free assay, competition with immobilised ligand | 5 µM | 81% |
| c1ccc(N2CCN(Cc3nc4ccccc4[nH]3)CC2)nc1 | binding, competition with immobilised ligand | 1 µM | 86% |
| CN(C)c1nccc(-c2cnc3ncccn23)n1 | binding | 1 µM | 100% |
| FC(F)(F)c1ccc2c(c1)nc(-c1cccnc1)n2C1CC1 | cell-free assay, competition with immobilised ligand | 1 µM | 93% |
| O=C(Nc1c[nH]nc1C(=O)NC1CCNCC1)c1cc(F)cc(F)c1 | binding, competition with immobilised ligand | 1 µM | 89% |
| Cc1cnc(Nc2ccc(C(=O)N3CCC(N4CCCC4)CC3)cc2)nc1-c1cc2ccccc2s1 | binding, competition with immobilised ligand | 1 µM | 60% |
| N[C@H]1CCN(c2nccc(-c3cnn4ncccc34)n2)C1 | binding | 1 µM | 75% |
| Nc1ncc2c(n1)-c1c([nH]c3ccc(C#CC4CC4)cc13)CCCC2 | binding, competition with immobilised ligand | 1 µM | 95% |
| O=C(c1ccc(Nc2ncc(Cl)c(-c3ccc(Cl)s3)n2)cc1)N1CCC(N2CCCC2)CC1 | binding, competition with immobilised ligand | 1 µM | 59% |
| c1cncc(-c2cccc(Nc3nccc(NC4CCCCC4)n3)c2)c1 | binding, competition with immobilised ligand | 10 µM | 73% |
| CS(=O)(=O)NCC[C@H](NC(=O)c1cncc2c1cnn2-c1ccc(F)cc1)c1ccnc(S(C)(=O)=O)c1 | binding, competition with immobilised ligand | 1 µM | 92% |
| O=C(c1ccc(Nc2ncc(Cl)c(-c3cc4ccccc4s3)n2)cc1)N1CCC(N2CCCC2)CC1 | binding, competition with immobilised ligand | 1 µM | 60% |
| COc1cnc(Nc2cccc(S(N)(=O)=O)c2)nc1N1CCN(c2ccccc2)C(=O)C1 | binding, competition with immobilised ligand | 1 µM | 67% |
| CN(CCCC(F)(F)F)c1nccc(-c2cnn3ncccc23)n1 | binding | 1 µM | 83% |
| C=CC(=O)N1CCC(C(=O)NCC(=O)N2CCN(c3nc(-c4cnc(N)nc4C(F)F)nc(N4CCOCC4)n3)CC2)CC1 | binding, competition with immobilised ligand | 1 µM | 80% |
| CC1=C(C#N)[C@@H](c2ccc3[nH]nc(C)c3c2)C(C#N)=C(c2ccc(Cl)cc2)N1 | binding, competition with immobilised ligand | 1 µM | 98.6% |
